The subject of one data set is Mus musculus. The data set is described as follows: Hypouricemic activity in Kunming mouse model of xanthine/potassium oxonate-induced acute hyperuricemia assessed as decrease in serum uric acid level at 2 mg/kg administered 3 hrs prior to xanthine/potassium oxonate and measured after 6 hrs relative to control. It is filed as functional. Also on record: scale not given: the % may be the effect or the level left. Conditions: time 9 hrs. The method, boiled down:
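Male Kunming mice, hyperuricemia induced by intragastric xanthine plus subcutaneous potassium oxonate (0.2 mL each). […] Groups: normal vehicle, untreated model, active control, test. Serum uric acid measured. Decrease ratio = (model SUA − compound SUA)/(model SUA − vehicle SUA).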

The nature of data set [1]: Sub-acute toxicity in Kunming mouse assessed as edema in proximal tubule at 50 mg/kg, po administered as single dose every other day for 14 days by H and E staining based assay. It is filed as organism-based. The settings on record: in vivo, 336 h, time 14 day. The method, boiled down: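 Kunming mice, n = 4 per sex, fasted 12 h. Dosed orally on D0, D2, D4, D6, D8, D10 and D12; controls received an equal volume of vehicle. Weighed before each dose. Killed at D14; heart, liver, spleen, lung and kidney taken for haematoxylin and eosin staining.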

Data set [2] addresses T1, Solute carrier family 22 member 12 (Homo sapiens, UniProt Q96S37).
T1 sequence (Q96S37 whole entry): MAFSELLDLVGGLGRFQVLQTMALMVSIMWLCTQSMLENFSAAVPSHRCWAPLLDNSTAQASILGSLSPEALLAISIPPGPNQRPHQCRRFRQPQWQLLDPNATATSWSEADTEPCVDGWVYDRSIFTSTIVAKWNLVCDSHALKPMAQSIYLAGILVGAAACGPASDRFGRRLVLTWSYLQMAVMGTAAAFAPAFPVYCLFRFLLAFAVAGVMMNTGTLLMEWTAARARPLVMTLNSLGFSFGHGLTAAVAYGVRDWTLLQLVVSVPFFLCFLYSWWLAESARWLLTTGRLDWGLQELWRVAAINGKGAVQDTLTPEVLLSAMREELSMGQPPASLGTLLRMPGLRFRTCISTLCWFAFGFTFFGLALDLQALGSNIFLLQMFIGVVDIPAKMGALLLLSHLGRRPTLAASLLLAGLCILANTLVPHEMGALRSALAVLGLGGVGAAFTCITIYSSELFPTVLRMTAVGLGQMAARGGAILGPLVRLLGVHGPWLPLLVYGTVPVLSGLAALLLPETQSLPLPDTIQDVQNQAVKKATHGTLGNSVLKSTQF
The data set can be described thus: Inhibition of human URAT1 expressed in HEK293T cells assessed as reduction in [14C]uric acid uptake preincubated for 15 mins followed by [14C]uric acid addition by liquid scintillation counting method. It is filed as cell-based.

Broadly, the IC50 is the concentration needed to halve the response being measured.

Consider `O=C(O)C1(Sc2nc3ncccc3n2-c2ccc(C3CC3)c3ccccc23)CCC1`, for which the Activity was 62.18% in the data set on Mus musculus and “Toxic” in data set [1].
As to `CC(Sc1nc2cccnc2n1-c1ccc(C2CC2)c2ccccc12)C(=O)O` (stereo unspecified), the IC50 in data set [2] was greater than 30 µM. In addition, in the data set on Mus musculus, the Activity is 42.06%.
As for `CC(C)(C)c1ccc(S(=O)(=O)NC(=O)CSc2nnc(Br)n2-c2ccc(C3CC3)c3ccccc23)cc1`, in the data set on Mus musculus, the Activity came to 15.1%.
As for `C[C@H](Sc1nc2cnccc2n1-c1ccc(C2CC2)c2ccccc12)C(=O)O` (stereo in doubt; 54c), the Activity with Mus musculus (2 mg/kg) turned out to be 93.54%.

The record behind these values is ChEMBL document CHEMBL4665798, “Novel Human Urate Transporter 1 Inhibitors as Hypouricemic Drug Candidates with Favorable Druggability” (J Med Chem, 2020).
